Data set [1] has as its target Epidermal growth factor receptor (Homo sapiens) (UniProt P00533). Briefly: Inhibition of EGFR.
Data set [2] concerns the target Insulin receptor (Homo sapiens) (UniProt P06213). In words: Inhibition of IRK.
The target of data set [3] is Epidermal growth factor receptor and ErbB2 (HER1 and HER2) (Homo sapiens) (UniProt P04626+P00533). In words: Selectivity for erbB2 over EGFR. Format: protein assay. Put shortly: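 Cell selectivity: IC50 ratio between two NIH3T3 lines run under identical conditions, one carrying human EGFR and one carrying the EGFR-extracellular/erbB2-intracellular chimera. Each line takes 2 h inhibitor, then 15 min human recombinant EGF. Phosphotyrosine measured with HRP-PY-54 and TMB at 450 nm.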

Data set [4] addresses T1, Receptor tyrosine-protein kinase erbB-2 (Homo sapiens, UniProt P04626). In words: Inhibition of erbB2 in NH3T3 cells. Format: cell-based. Put shortly:
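NIH3T3 cells expressing a chimera of EGFR extracellular and erbB2 intracellular domains are plated, exposed to inhibitor for 2 h, then stimulated with human recombinant EGF for 15 min. Receptor phosphotyrosine read with HRP-PY-54 antibody and TMB, A450. IC50 is the mean of at least two experiments.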

The target of data set [5] is T1, Receptor tyrosine-protein kinase erbB-2. In words: Inhibition of erbB2 expressed in Sf9 cells. Put shortly:
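GST-tagged erbB2 intracellular domain (residues 675–1255) made in baculovirus/Sf9 and purified; ~15 ng enzyme phosphorylates poly(Glu,Tyr) with 1 mM ATP plus inhibitor over 6 min. Phosphotyrosine detected by HRP-PY-54 antibody and TMB, A450. IC50 is the mean of at least two experiments.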

The target in data set [6] is Insulin-like growth factor 1 receptor (Homo sapiens) (UniProt P08069). Briefly: Inhibition of IGF1R.
The target of data set [7] is Cyclin-dependent kinase 2 (Homo sapiens) (UniProt P24941). In words: Inhibition of CDK2.
In data set [8] the target is Tyrosine-protein kinase Lck (Homo sapiens) (UniProt P06239). In words: Inhibition of LCK.
In data set [9] the target is Cyclin-dependent kinase 5 (Homo sapiens) (UniProt Q00535). In words: Inhibition of CDK5.
Cyclin-dependent kinase 5 (Homo sapiens), sequence (Q00535 whole entry, looked up): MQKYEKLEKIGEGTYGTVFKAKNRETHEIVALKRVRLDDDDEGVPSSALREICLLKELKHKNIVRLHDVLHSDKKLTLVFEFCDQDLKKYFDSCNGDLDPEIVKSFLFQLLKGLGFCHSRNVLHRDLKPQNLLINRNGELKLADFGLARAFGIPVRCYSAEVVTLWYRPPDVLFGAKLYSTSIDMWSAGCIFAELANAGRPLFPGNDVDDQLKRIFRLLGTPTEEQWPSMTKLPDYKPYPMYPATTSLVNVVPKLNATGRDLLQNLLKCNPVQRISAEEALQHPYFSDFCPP
The target of data set [10] is Proto-oncogene tyrosine-protein kinase Src (Homo sapiens) (UniProt P12931). Briefly: Inhibition of cSRC.
For data set [11], the target named is Protein kinase C alpha type (Homo sapiens) (UniProt P17252). In words: Inhibition of PKCalpha.
The target of data set [12] is Protein kinase C theta type (Homo sapiens) (UniProt Q04759). Briefly: Inhibition of PKCtheta.
Protein kinase C theta type (Homo sapiens), sequence (Q04759 whole entry, looked up): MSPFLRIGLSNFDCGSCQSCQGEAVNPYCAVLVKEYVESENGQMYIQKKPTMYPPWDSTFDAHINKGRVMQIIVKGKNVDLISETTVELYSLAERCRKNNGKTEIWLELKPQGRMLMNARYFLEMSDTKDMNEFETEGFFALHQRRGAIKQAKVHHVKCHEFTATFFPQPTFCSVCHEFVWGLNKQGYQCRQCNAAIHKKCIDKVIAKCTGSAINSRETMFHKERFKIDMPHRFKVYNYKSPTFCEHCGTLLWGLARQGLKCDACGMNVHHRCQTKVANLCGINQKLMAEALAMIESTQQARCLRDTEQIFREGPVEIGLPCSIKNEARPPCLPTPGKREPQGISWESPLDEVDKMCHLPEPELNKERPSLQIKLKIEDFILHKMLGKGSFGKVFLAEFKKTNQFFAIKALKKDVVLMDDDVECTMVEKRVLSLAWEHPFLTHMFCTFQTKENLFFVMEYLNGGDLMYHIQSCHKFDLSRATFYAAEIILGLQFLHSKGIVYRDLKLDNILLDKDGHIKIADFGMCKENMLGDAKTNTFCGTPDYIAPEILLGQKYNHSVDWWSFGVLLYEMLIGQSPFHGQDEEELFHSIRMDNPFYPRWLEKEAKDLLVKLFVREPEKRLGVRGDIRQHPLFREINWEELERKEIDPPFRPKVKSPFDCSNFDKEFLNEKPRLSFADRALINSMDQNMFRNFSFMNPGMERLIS
Data set [13] has as its target Tyrosine-protein kinase Fes/Fps (Homo sapiens) (UniProt P07332). Briefly: Inhibition of FES.
Data set [14] deals with T2, Tyrosine-protein kinase JAK3 (Homo sapiens) (UniProt P52333).
T2 sequence (whole entry): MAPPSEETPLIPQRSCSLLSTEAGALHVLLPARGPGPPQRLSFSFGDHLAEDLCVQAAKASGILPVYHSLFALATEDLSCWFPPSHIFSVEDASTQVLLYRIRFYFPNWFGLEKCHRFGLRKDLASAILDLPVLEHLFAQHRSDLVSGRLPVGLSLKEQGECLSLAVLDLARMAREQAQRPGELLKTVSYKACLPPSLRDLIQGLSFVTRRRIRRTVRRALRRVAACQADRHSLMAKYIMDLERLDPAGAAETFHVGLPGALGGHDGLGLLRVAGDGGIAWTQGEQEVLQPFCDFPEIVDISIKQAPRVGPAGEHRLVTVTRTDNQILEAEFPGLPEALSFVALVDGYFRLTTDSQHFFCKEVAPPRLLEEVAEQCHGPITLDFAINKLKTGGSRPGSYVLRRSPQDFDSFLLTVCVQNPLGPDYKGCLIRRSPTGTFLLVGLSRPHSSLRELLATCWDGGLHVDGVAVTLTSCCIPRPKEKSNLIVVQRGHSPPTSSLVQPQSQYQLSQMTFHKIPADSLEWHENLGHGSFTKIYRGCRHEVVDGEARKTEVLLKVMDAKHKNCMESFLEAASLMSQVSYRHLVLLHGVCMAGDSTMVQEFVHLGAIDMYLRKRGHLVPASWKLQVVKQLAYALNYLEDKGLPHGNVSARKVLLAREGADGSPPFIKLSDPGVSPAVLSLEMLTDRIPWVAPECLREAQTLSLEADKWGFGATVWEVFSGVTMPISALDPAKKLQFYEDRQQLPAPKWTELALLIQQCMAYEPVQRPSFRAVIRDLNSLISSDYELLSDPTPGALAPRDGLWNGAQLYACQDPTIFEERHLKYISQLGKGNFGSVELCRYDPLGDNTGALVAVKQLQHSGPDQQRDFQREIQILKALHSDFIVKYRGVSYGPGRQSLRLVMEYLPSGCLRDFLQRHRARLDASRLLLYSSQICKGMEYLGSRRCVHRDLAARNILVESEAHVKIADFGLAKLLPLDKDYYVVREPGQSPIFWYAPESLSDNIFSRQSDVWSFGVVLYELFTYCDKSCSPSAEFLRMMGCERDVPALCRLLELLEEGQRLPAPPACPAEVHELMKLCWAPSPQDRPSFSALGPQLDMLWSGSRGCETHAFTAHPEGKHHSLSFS
In words: Inhibition of JAK3.

Data set [15] concerns the target Platelet-derived growth factor receptor beta (Homo sapiens) (UniProt P09619). In words: Inhibition of PDGFRB.
For data set [16], the target named is cAMP-dependent protein kinase (PKA) (Homo sapiens) (UniProt P22694+P17612+P22612). Briefly: Inhibition of PKA. Format: protein assay.
Data set [17] deals with Wee1-like protein kinase (Homo sapiens) (UniProt P30291). Briefly: Inhibition of Wee1.
Wee1-like protein kinase (Homo sapiens), sequence (P30291 whole entry, looked up): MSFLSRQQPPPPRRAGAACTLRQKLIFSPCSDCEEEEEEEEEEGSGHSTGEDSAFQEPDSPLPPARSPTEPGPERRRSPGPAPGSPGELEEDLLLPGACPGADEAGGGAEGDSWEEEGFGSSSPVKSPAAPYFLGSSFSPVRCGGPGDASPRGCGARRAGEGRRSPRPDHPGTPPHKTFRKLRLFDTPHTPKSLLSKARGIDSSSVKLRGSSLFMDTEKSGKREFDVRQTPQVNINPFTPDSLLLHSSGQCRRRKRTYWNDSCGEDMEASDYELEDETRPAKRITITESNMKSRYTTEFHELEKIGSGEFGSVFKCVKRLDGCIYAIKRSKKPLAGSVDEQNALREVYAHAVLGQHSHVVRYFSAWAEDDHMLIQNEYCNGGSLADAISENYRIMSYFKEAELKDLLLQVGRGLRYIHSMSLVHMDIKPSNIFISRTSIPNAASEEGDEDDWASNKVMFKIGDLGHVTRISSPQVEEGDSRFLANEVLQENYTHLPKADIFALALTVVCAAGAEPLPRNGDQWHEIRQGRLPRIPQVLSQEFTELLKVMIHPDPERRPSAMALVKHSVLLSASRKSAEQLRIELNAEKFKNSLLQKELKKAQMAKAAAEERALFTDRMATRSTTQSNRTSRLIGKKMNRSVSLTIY
A short description of data set [18]: Permeability from apical to basolateral side of Caco-2 cell membrane. Format: ADME, cell-based. Particulars: human, read-out: permeability. (Caco-2 cells form a polarised layer with tight junctions and transporters.)

The structures appear in SMILES notation.

T1 sequence (P04626 whole entry, the tested form may be a part): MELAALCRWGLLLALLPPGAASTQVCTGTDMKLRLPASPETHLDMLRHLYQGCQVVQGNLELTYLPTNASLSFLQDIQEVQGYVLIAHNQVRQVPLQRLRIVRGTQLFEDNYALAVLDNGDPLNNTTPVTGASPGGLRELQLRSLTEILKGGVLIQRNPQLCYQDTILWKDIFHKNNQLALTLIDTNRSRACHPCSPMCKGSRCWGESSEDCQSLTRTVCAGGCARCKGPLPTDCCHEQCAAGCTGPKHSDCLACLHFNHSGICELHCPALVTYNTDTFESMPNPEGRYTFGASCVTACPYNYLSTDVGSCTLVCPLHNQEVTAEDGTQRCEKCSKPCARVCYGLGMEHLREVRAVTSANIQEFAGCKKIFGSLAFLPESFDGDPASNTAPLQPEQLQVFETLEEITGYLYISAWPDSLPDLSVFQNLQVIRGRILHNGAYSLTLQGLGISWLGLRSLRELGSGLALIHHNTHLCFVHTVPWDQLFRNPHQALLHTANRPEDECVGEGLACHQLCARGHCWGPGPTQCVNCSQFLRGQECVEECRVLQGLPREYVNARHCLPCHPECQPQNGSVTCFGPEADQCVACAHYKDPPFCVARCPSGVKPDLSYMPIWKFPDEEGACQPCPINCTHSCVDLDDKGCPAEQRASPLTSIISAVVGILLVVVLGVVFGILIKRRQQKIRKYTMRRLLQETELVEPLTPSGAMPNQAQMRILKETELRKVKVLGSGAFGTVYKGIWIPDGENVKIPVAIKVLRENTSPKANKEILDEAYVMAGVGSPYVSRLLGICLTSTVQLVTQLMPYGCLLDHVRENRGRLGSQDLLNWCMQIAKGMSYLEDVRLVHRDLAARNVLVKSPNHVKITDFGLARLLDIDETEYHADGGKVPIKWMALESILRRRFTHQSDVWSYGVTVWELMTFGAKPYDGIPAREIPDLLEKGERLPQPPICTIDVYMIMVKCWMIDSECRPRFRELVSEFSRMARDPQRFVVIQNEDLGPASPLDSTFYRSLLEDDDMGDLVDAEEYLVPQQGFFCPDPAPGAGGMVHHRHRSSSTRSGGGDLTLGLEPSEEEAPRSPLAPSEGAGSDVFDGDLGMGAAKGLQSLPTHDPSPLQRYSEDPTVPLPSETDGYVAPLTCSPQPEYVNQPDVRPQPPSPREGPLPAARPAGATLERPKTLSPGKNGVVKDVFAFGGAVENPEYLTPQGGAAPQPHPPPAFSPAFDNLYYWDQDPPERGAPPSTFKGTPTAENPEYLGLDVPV
Epidermal growth factor receptor (Homo sapiens), sequence (P00533 whole entry): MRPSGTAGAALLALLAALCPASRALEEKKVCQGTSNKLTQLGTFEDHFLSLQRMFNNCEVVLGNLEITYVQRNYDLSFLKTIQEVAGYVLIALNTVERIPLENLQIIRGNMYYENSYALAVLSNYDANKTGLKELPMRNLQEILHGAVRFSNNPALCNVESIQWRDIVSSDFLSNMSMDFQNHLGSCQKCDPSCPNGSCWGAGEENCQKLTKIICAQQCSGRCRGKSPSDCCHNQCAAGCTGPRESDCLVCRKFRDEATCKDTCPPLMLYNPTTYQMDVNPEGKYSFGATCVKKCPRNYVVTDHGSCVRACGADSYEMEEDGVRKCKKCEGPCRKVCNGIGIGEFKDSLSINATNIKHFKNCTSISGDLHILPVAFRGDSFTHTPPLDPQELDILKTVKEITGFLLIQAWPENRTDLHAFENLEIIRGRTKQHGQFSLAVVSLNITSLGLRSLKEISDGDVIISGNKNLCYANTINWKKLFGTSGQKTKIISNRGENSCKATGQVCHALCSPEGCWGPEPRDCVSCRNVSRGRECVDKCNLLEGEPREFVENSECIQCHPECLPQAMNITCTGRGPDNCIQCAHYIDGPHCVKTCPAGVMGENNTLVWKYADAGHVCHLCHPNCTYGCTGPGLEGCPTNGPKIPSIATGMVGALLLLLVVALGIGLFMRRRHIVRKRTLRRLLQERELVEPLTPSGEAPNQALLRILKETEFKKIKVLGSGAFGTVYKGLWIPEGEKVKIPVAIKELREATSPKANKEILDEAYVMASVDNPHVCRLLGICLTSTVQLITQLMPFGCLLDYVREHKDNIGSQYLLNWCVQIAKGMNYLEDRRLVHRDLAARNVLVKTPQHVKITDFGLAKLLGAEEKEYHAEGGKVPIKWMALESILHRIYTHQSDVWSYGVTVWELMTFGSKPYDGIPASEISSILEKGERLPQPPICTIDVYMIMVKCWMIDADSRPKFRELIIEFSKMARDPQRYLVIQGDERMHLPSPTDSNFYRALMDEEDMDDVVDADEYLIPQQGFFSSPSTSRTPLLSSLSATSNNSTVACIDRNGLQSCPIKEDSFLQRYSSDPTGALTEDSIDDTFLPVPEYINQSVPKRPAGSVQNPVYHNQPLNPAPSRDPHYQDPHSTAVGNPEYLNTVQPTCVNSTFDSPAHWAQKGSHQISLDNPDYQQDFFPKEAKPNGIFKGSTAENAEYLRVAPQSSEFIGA

What is called IC50 is the concentration needed to halve the response being measured. As to `Cc1cc(Nc2ncnc3cnc(N4CCOCC4)cc23)ccc1Oc1ccc(C(=O)NCC(C)(C)C)cc1`, the Activity in data set [1], in [2], in data set [6], in [7], in [8] and in data set [9] was over 10 µM each time. Besides, the Activity in [10], in data set [11], in data set [12], in data set [13], in data set [14] and in data set [15] was over 10 µM throughout. In addition, the Activity in data set [16] and in data set [17] was over 10 µM in each case. Moreover, the Selectivity ratio in data set [3] is over 410. Also, the IC50 in data set [4] was 24 nM; in data set [5], 21 nM. Also, the Papp A→B in data set [18] is 15.4 ×10⁻⁶ cm/s.

For the origin of these results see ChEMBL document CHEMBL1144645, “The discovery of highly selective erbB2 (Her2) inhibitors for the treatment of cancer” (Bioorg Med Chem Lett, 2007).
